# ChEMBL document CHEMBL1138658, “Novel 2-aminotetralin and 3-aminochroman derivatives as selective serotonin 5-HT7 receptor agonists and antagonists” (J Med Chem, 2004)
# Tests used:
# [1] = target: T1, 5-hydroxytryptamine receptor 6 (Rattus norvegicus, UniProt P31388); assay: Inhibition of [3H]-5-HT binding to rat 5-HT6 receptor
# [2] = target: 5-hydroxytryptamine receptor 7 (Rattus norvegicus) (UniProt P32305); assay: Stimulation of cAMP production in CHO cells expressing rat 5-hydroxytryptamine 7 receptor; type: functional, cell-based
# Sequence of 5-hydroxytryptamine receptor 7 (Rattus norvegicus) (P32305 whole entry): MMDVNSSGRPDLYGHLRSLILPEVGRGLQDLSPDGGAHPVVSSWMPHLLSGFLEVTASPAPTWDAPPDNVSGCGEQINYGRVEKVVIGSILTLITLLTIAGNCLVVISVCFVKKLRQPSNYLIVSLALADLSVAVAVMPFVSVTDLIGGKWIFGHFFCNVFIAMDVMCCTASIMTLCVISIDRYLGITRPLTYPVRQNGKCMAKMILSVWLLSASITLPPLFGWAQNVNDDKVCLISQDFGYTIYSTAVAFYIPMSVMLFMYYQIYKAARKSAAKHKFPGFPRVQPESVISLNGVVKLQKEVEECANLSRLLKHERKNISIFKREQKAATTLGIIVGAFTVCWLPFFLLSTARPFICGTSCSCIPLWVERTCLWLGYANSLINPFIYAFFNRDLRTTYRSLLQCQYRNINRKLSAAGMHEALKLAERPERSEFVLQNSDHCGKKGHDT
# In short: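 cAMP production in CHO cells expressing rat 5-HT7 receptor. Efficacy is expressed as percent of the 5-HT-stimulated production.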
# [3] = target: T2, 5-hydroxytryptamine receptor 1A (Rattus norvegicus, UniProt P19327); assay: Inhibition of [3H]8-OH-DPAT binding to rat 5-hydroxytryptamine 1A receptor
# T2 sequence (P19327 whole entry): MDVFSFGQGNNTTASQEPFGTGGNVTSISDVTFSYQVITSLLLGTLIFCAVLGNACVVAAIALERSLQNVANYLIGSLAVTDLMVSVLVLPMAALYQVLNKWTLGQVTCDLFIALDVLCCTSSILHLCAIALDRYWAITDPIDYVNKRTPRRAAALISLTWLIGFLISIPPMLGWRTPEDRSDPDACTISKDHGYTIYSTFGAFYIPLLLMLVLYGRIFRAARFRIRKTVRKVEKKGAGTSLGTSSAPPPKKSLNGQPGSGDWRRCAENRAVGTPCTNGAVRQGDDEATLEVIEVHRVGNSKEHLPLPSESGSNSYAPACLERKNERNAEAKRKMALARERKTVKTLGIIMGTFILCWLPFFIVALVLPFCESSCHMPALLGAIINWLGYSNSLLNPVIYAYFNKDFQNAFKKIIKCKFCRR
# In short: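 Radioligand [3H]-8-OH-DPAT; receptor source either CHO cells expressing human 5-HT1A or rat hippocampal cells.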
# [4] = target: T3, 5-hydroxytryptamine receptor 7 (Rattus norvegicus, UniProt P32305); assay: Inhibition of [3H]5-HT binding to rat 5-HT7 receptor
# T3 sequence (P32305 whole entry): as the sequence (P32305 whole entry) above
# In short: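 Displacement of [3H]-5-HT from rat 5-HT7 receptor expressed in CHO or Sf9 cells.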
# [5] = target: T3, 5-hydroxytryptamine receptor 7; assay: Inhibition of [3H]-5-HT binding to rat 5-hydroxytryptamine 7 receptor
# In short: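 Rat 5-HT7 receptor expressed in CHO or Sf9 cells; [3H]-5-HT radioligand displacement.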
# [6] = target: T4, Adrenergic receptor alpha-1 (Rattus norvegicus, UniProt P15823+P23944+P43140); assay: Inhibition of [3H]prazosin binding to rat cortex Alpha 1 receptor
# T4 sequence (P15823 whole entry): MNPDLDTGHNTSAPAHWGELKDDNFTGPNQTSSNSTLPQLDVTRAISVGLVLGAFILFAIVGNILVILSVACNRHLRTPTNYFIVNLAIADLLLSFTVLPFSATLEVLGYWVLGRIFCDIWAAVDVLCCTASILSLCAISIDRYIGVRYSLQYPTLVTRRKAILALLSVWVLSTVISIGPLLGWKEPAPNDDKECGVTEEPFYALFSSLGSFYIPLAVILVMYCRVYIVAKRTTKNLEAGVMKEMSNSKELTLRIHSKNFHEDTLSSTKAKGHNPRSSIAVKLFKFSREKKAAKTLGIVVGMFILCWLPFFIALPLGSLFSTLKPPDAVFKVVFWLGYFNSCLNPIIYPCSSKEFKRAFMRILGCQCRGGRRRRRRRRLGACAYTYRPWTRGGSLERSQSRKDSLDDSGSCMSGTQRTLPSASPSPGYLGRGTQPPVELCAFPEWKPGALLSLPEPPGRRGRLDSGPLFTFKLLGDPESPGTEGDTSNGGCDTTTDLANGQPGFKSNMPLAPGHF
# T4 sequence (P23944 whole entry): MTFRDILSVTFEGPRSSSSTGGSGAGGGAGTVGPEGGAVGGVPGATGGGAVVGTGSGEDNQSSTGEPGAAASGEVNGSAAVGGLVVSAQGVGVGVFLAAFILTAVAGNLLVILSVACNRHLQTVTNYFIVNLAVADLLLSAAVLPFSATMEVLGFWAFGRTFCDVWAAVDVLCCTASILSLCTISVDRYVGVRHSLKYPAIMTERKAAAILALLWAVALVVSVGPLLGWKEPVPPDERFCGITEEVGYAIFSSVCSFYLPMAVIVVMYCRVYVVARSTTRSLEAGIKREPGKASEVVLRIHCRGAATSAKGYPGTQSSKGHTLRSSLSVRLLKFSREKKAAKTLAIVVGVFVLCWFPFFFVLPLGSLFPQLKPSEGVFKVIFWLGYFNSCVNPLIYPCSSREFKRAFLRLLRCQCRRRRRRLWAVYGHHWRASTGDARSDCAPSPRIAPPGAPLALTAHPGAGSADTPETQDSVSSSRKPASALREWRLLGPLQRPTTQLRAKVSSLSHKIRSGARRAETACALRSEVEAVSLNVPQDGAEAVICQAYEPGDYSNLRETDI
# T4 sequence (P43140 whole entry): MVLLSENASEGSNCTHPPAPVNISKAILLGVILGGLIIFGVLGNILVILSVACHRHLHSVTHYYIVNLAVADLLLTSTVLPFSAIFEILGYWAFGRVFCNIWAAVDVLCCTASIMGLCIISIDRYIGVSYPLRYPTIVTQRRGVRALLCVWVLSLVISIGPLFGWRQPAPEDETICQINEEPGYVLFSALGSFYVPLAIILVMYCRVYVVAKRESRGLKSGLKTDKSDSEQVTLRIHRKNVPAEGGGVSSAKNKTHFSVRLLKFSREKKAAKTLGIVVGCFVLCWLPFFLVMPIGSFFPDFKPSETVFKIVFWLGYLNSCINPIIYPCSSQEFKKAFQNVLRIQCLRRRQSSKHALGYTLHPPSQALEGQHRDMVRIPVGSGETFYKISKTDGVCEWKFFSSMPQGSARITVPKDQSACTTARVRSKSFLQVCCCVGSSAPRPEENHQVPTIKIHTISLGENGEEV
# [7] = target: T1, 5-hydroxytryptamine receptor 6; assay: Inhibition of [3H]5-HT binding to rat 5-HT6 receptor
# [8] = target: 5-hydroxytryptamine receptor 4 (Cavia porcellus, UniProt O70528); assay: Inhibition of [3H]- GR-113808 binding to guinea pig striatum 5-HT4 receptor; type: tissue-based
# Sequence of 5-hydroxytryptamine receptor 4 (O70528 whole entry): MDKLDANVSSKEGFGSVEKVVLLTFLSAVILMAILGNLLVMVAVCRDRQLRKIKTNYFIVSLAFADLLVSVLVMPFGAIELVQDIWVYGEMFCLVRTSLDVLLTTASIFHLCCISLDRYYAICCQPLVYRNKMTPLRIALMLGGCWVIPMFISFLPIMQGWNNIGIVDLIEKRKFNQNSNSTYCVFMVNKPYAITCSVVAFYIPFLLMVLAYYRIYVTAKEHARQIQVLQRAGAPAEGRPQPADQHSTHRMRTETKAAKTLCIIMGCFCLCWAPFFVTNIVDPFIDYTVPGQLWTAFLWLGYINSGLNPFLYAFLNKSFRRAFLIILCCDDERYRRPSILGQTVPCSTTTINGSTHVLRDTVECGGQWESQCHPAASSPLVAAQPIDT
# [9] = target: Serotonin 3 (5-HT3) receptor; assay: Inhibition of [3H]GR-65630 binding to rabbit ileum muscularis 5-HT3 receptor; type: tissue-based, Oryctolagus cuniculus
# [10] = Inhibition of [3H]- LSD binding to 5-HT5 receptor expressed in CHO cells; type: cell-based
# T1 sequence (P31388 whole entry): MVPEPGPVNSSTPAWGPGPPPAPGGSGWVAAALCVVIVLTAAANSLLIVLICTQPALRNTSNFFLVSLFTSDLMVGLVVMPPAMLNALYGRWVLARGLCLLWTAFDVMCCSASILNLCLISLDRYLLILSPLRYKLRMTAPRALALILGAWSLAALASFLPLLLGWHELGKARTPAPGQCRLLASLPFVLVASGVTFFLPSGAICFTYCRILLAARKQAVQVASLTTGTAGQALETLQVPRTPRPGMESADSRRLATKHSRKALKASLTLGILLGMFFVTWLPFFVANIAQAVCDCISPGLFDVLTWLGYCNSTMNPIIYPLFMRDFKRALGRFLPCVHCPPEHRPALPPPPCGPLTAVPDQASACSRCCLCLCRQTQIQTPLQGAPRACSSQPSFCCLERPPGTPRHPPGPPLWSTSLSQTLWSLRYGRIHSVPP
Ki [1] [nM],Structure (SMILES),Efficacy [2] [%],Ki [3] [nM],Ki [4] [nM],Ki [5] [nM],Ki [6] [nM],IC50 [7] [nM],IC50 [8] [nM],IC50 [9] [nM],Ki [10] [nM]
> 900,CCCN(CCC)[C@H]1CCc2c(cccc2-c2c(OC)cccc2OC)C1,100,347,7.9,7.9,> 1000,–,–,–,–
–,COc1cccc(OC)c1-c1cccc2c1CC[C@H](N(C)C)C2,< 10,1420,2.55,2.55,3670,> 1000,> 1000,> 1000,65
